In test [1] the test system is Saccharomyces cerevisiae. Nature of the test: Binding affinity to Rce1p in yeast membrane at 15 uM measured 20 mins post irradiation by pull-down-Western blot analysis. In kind it is cell membranes. The procedure, abridged:
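Biotinylated probes at 15 μM were mixed with membranes (0.25 μg/μL) from the RCE1-HA rce1Δ ste24Δ yeast strain in 100 mM Hepes, 5 mM MgCl2, pH 7.5. Samples were irradiated at 2537 Å for 20 min at 4 °C. Protein was precipitated and pulled down on streptavidin for 4 h at 4 °C, then separated by 12% SDS-PAGE. Detection was by anti-HA Western blot with ECL, followed by densitometry.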
Background: A western blot detects proteins with antibodies after separation by electrophoresis.

Test [2] has as its system Saccharomyces cerevisiae. Nature of the test: Binding affinity to rce1/ste24-deficient yeast cell membrane at 15 uM after 30 mins by Western blot analysis. The procedure, abridged:
(§1)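 Probe at 15 μM was irradiated at 2537 Å for 30 min at 4 °C in Hepes/MgCl2 pH 7.5, or left unirradiated. Membranes (0.25 μg/μL) came from RCE1-HA or Rce1p-lacking (rce1Δ ste24Δ) yeast strains. This was followed by streptavidin pull-down, SDS-PAGE and anti-HA Western blot with ECL detection.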

The test system of test [3] is Saccharomyces cerevisiae. Nature of the test: Binding affinity to Rce1p in yeast membrane at 15 uM measured 30 mins post irradiation by time-course experiment. Format: cell membranes. The procedure, abridged: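 Time course: RCE1-HA membranes (0.25 μg/μL) were irradiated at 2537 Å and 4 °C with 15 μM probe for 10–60 min, in 100 mM Hepes, 5 mM MgCl2, pH 7.5. Labelled protein was taken through streptavidin pull-down, SDS-PAGE and anti-HA Western blotting.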

In test [4] the test system is Saccharomyces cerevisiae. Nature of the test: Competitive binding affinity to Rce1p active site in yeast membrane at 15 uM measured 30 mins post irradiation by Western blot analysis in presence of 100 uM Abz-KSKTKC(Fr)K(Dnp)IM. Format: cell membranes. The procedure, abridged: (§2)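 RCE1-HA membranes (0.25 μg/μL) were irradiated at 2537 Å with 15 μM probe for 30 min at 4 °C. The non-photoreactive farnesylated substrate was present at 50 or 100 μM, in Hepes/MgCl2 pH 7.5. Samples were taken through streptavidin pull-down, SDS-PAGE, anti-HA Western blot with ECL, and densitometry across four replicate experiments.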

Test [5] relates to Saccharomyces cerevisiae. Nature of the test: Binding affinity to Rce1p in yeast membrane at 15 uM after 30 mins by Western blot analysis. Format: cell membranes. Put shortly: as §1
Test [6] has as its system Saccharomyces cerevisiae. Nature of the test: Activity of Rce1p in yeast membrane assessed as formation of Biotin-PEG3-KSK-Bpa-KC(Fr) at 20 uM after 4 hrs by RP-HPLC analysis. Format: cell membranes. The procedure, abridged:
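Probe diluted to 20 or 40 μM in 100 mM Hepes, 5 mM MgCl2, pH 7.5. Carbonate-washed yeast membranes containing Rce1p were added to 0.25 mg/mL total protein and incubated at 35 °C for about 4 h. Material was cleaned up on C18 reversed-phase cartridges and analysed by C18 RP-HPLC with diode-array detection at 220 and 349 nm. Product identity was checked by ESI-MS/MS.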

In test [7] the test system is Saccharomyces cerevisiae. Nature of the test: Competitive binding affinity to Rce1p active site in yeast membrane at 15 uM measured 30 mins post irradiation by Western blot analysis in presence of 50 uM Abz-KSKTKC(Fr)K(Dnp)IM. Format: cell membranes. The procedure, abridged:
as §2

For test [8], the system named is Saccharomyces cerevisiae. Nature of the test: Binding affinity to Rce1p in yeast membrane at 15 uM measured 30 mins post irradiation by Western blot analysis. In kind it is cell membranes. Put shortly: as §1
Test [9] has as its system Saccharomyces cerevisiae. Nature of the test: Binding affinity to rce1/ste24-deficient yeast cell membrane at 15 uM measured 30 mins post irradiation by Western blot analysis. Put shortly: as §1
The test system of test [10] is Saccharomyces cerevisiae. Nature of the test: Ratio of Vmax to Km for Rce1p in yeast membrane assessed as release of -K(Dnp)IM tripeptide measured per mg protein by fluorescence-based proteolytic assay. Format: cell membranes. The procedure, abridged: (§3)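 Enzyme was carbonate-washed membranes from S. cerevisiae overexpressing HA-tagged yeast Rce1p as the sole CAAX protease. Membranes were preincubated 10 min at 30 °C, then added to the Abz/Dnp fluorogenic farnesyl peptide: 10 concentrations, 0–45 or 0–50 μM final, 0.25 mg/mL membrane protein, Hepes/MgCl2 pH 7.5. Fluorescence (340/420 nm) was read every 30–60 s for 1 h at 30 °C. RFU were converted to product using a trypsin standard curve to give KM and Vmax. Runs were done in two or five replicates.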

The test system of test [11] is Saccharomyces cerevisiae. Nature of the test: Activity of Rce1p in yeast membrane assessed as release of -K(Dnp)IM tripeptide measured per mg protein by fluorescence-based proteolytic assay. Format: cell membranes. The procedure, abridged:
as §3

The source made the active and inactive calls. No cut-off for these calls is given here. Starred links: 1 amine or outer side, 2 acyl side, 3 side chain; linkers in the order of their positions; H or OH if unused. Non-standard residues stand in square brackets, D forms with d. Residues, ends and D or L forms follow the SMILES beside them. *: point of attachment. X5 = O=C1N[C@H]2[C@H](CS[C@H]2CCCCC(=O)OCCOCCOCCN([C@@H](Cc2ccc(C(=O)c3ccccc3)cc2)C(=O)[*:2])[*:1])N1; X1 = NCCCC[C@@H](C(=O)[*:2])N(CCOCCOCCOC(=O)CCCC[C@@H]1SC[C@@H]2NC(=O)N[C@@H]21)[*:1]; Lys(Dde) = CC(NCCCC[C@H](N)C(=O)O)=C1C(=O)CC(C)(C)CC1=O; X4 = O=C1N[C@H]2[C@H](CS[C@H]2CCCCC(=O)OCCOCCOCCOCN*)N1; X2 = C/C(=C\C*)CC/C=C(\C)COCc1cccc(C(=O)c2ccccc2)c1; Bpa = N[C@@H](Cc1ccc(C(=O)c2ccccc2)cc1)C(=O)O; Dnp = O=[N+]([O-])c1ccc(*)c([N+](=O)[O-])c1; X3 = C/C(=C\C*)COCc1cccc(C(=O)c2ccccc2)c1; Farnesyl = CC(C)=CCC/C(C)=C/CC/C(C)=C/C*; Suc = O=C(CCC(=O)[*:2])[*:1]; 2Abz = Nc1ccccc1C(=O)O

As for `CC[C@H](C)[C@H](NC(=O)[C@@H](NC(=O)[C@H](CSC/C=C(\C)CC/C=C(\C)CCC=C(C)C)NC(=O)[C@H](CCCCN)NC(=O)[C@@H](NC(=O)[C@H](CCCCN)NC(=O)[C@H](Cc1ccc(C(=O)c2ccccc2)cc1)NC(=O)[C@H](CCCCN)NCCOCCOCCOC(=O)CCCC[C@@H]1SC[C@@H]2NC(=O)N[C@@H]21)[C@@H](C)O)C(C)C)C(=O)N[C@@H](CCSC)C(=O)O` (H-[X1][Bpa]KTKC(Farnesyl)VIM-OH), in the test with Saccharomyces cerevisiae [1], the outcome was Active.

As to `CC[C@H](C)[C@H](NC(=O)[C@@H](NC(=O)[C@H](CSC/C=C(\C)CC/C=C(\C)CCC=C(C)C)NC(=O)[C@H](CCCCN)NC(=O)[C@H](Cc1ccc(C(=O)c2ccccc2)cc1)NC(=O)[C@H](CCCCN)NC(=O)[C@H](CO)NC(=O)[C@H](CCCCN)NCCOCCOCCOC(=O)CCCC[C@@H]1SC[C@@H]2NC(=O)N[C@@H]21)C(C)C)C(=O)N[C@@H](CCSC)C(=O)O` (H-[X1]SK[Bpa]KC(Farnesyl)VIM-OH), the outcome with Saccharomyces cerevisiae [1], in the test with Saccharomyces cerevisiae [3], in the test on Saccharomyces cerevisiae [6] and in the test with Saccharomyces cerevisiae [8] was Active. Moreover, the outcome in the test on Saccharomyces cerevisiae [2], with Saccharomyces cerevisiae [5] and in the test with Saccharomyces cerevisiae [9] was inactive. The figures for the Activity in the test on Saccharomyces cerevisiae [4] and in the test on Saccharomyces cerevisiae [7] were 7% and 84%, respectively.

In the case of `CC[C@H](C)[C@H](NC(=O)[C@H](CCCCNc1ccc([N+](=O)[O-])cc1[N+](=O)[O-])NC(=O)[C@H](CSC/C=C(\C)COCc1cccc(C(=O)c2ccccc2)c1)NC(=O)[C@H](CCCCN)NC(=O)[C@@H](NC(=O)[C@H](CCCCN)NC(=O)[C@H](CO)NC(=O)[C@H](CCCCN)NC(=O)c1ccccc1N)[C@@H](C)O)C(=O)N[C@@H](CCSC)C(=O)O` (H-[2Abz]KSKTKC(X3)K(Dnp)IM-OH), in the test on Saccharomyces cerevisiae [10], the Vmax/Km is 4.8 ×10⁻⁵ L/min. In addition, in the test with Saccharomyces cerevisiae [11], the Km (commonly the substrate concentration at which the rate is half of its maximum) worked out at 1.9 µM and the Vmax (usually the top rate of the reaction or transport when substrate is in excess) amounted to 0.093 nmol/min/mg.

Consider `CC[C@H](C)[C@H](NC(=O)[C@H](CCCCNc1ccc([N+](=O)[O-])cc1[N+](=O)[O-])NC(=O)[C@H](CSC/C=C(\C)CC/C=C(\C)COCc1cccc(C(=O)c2ccccc2)c1)NC(=O)[C@H](CCCCN)NC(=O)[C@@H](NC(=O)[C@H](CCCCN)NC(=O)[C@H](CO)NC(=O)[C@H](CCCCN)NC(=O)[C@H](CCCCNC(C)=C1C(=O)CC(C)(C)CC1=O)NC(=O)CCC(=O)NCOCCOCCOCCOC(=O)CCCC[C@@H]1SC[C@@H]2NC(=O)N[C@@H]21)[C@@H](C)O)C(=O)N[C@@H](CCSC)C(=O)O` ({X4-Suc}-[Lys(Dde)]KSKTKC(X2)K(Dnp)IM-OH), for which, in the test with Saccharomyces cerevisiae [1], the outcome was Active.

On to `CC[C@H](C)[C@H](NC(=O)[C@@H](NC(=O)[C@H](CSC/C=C(\C)CC/C=C(\C)CCC=C(C)C)NC(=O)[C@H](CCCCN)NC(=O)[C@@H](NC(=O)[C@H](CCCCN)NC(=O)[C@H](CO)NC(=O)[C@H](Cc1ccc(C(=O)c2ccccc2)cc1)NCCOCCOCCOC(=O)CCCC[C@@H]1SC[C@@H]2NC(=O)N[C@@H]21)[C@@H](C)O)C(C)C)C(=O)N[C@@H](CCSC)C(=O)O` (H-[X5]SKTKC(Farnesyl)VIM-OH), for which the result in the test on Saccharomyces cerevisiae [1] was Active.

Consider `CC[C@H](C)[C@H](NC(=O)[C@@H](NC(=O)[C@H](CSC/C=C(\C)CC/C=C(\C)CCC=C(C)C)NC(=O)[C@H](CCCCN)NC(=O)[C@@H](NC(=O)[C@H](Cc1ccc(C(=O)c2ccccc2)cc1)NC(=O)[C@H](CO)NC(=O)[C@H](CCCCN)NCCOCCOCCOC(=O)CCCC[C@@H]1SC[C@@H]2NC(=O)N[C@@H]21)[C@@H](C)O)C(C)C)C(=O)N[C@@H](CCSC)C(=O)O` (H-[X1]S[Bpa]TKC(Farnesyl)VIM-OH), for which the outcome in the test with Saccharomyces cerevisiae [1] was Active.

For the molecule `CC[C@H](C)[C@H](NC(=O)[C@H](CCCCNc1ccc([N+](=O)[O-])cc1[N+](=O)[O-])NC(=O)[C@H](CSC/C=C(\C)COCc1cccc(C(=O)c2ccccc2)c1)NC(=O)[C@H](CCCCN)NC(=O)[C@@H](NC(=O)[C@H](CCCCN)NC(=O)[C@H](CO)NC(=O)[C@H](CCCCN)NC(=O)[C@H](CCCCNC(C)=C1C(=O)CC(C)(C)CC1=O)NC(=O)CCC(=O)NCOCCOCCOCCOC(=O)CCCC[C@@H]1SC[C@@H]2NC(=O)N[C@@H]21)[C@@H](C)O)C(=O)N[C@@H](CCSC)C(=O)O` ({X4-Suc}-[Lys(Dde)]KSKTKC(X3)K(Dnp)IM-OH), the result in the test on Saccharomyces cerevisiae [1] was Active.

For the molecule `CC[C@H](C)[C@H](NC(=O)[C@H](CCCCNc1ccc([N+](=O)[O-])cc1[N+](=O)[O-])NC(=O)[C@H](CSC/C=C(\C)CC/C=C(\C)CCC=C(C)C)NC(=O)[C@H](CCCCN)NC(=O)[C@@H](NC(=O)[C@H](CCCCN)NC(=O)[C@H](CO)NC(=O)[C@H](CCCCN)NC(=O)c1ccccc1N)[C@@H](C)O)C(=O)N[C@@H](CCSC)C(=O)O` (H-[2Abz]KSKTKC(Farnesyl)K(Dnp)IM-OH), the Vmax/Km in the test with Saccharomyces cerevisiae [10] amounted to 8.6 ×10⁻⁴ L/min. In the test with Saccharomyces cerevisiae [11], the Km worked out at 6.4 µM and the Vmax came to 5.6 nmol/min/mg.

Source of the values: ChEMBL document CHEMBL2203008, “Photoaffinity labeling of Ras converting enzyme using peptide substrates that incorporate benzoylphenylalanine (Bpa) residues: improved labeling and structural implications” (Bioorg Med Chem, 2011).
